Source: PubChem BioAssay (several laboratories)
MLLE-PAM2 inh: blocks PAM2 peptide binding to the PABP1 MLLE domain; inhibition, % at 20 µM; 0.36% of 360,000 active; AID 588489; GST-MLLE / FITC-PAM2 fluorescence polarization; in the data active means inhibition above about 35%, passing the limit was not always enough;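 further: plate controls were DMSO wells with GST-MLLE for no effect and wells lacking GST-MLLE protein for full effect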
Target sequence (P11940 whole entry, looked up, the tested form may be a part): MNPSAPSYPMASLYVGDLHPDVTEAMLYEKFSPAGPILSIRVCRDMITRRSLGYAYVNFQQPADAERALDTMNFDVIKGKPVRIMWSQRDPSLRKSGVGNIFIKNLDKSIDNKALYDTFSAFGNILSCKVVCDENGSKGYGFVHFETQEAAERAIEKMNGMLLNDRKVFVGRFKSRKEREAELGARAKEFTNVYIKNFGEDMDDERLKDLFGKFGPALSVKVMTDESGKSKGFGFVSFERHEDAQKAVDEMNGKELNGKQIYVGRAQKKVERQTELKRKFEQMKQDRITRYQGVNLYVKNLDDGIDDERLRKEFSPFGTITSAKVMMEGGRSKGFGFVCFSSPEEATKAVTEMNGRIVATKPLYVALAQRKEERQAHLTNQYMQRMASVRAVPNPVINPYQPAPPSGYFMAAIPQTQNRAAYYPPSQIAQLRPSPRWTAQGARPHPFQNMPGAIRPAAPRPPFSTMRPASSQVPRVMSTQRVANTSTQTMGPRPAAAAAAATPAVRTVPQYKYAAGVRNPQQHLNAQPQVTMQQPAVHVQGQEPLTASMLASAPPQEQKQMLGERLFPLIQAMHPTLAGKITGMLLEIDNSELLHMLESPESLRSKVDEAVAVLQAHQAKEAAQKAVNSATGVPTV
core dimer inh: HCV core protein dimerization inhibition; TR-FRET GST/Flag-core106 dimerization, 1536-well; inhibition, % at 5 µM; 0.33% of 300,000 active;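 active means inhibition above the mean of all tested compounds plus 3 SD, set per screening campaign, cut at about 45% in these data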
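Assay system: tagged HCV core106 pair (GST and Flag); medium: KF-containing HEPES buffer, pH 7.45, DTT, CHAPS, BSA; also added: Eu donor and XL665 acceptor anti-tag antibodies; dosing: 5 µM single dose; timing: compound-protein-antibody incubation 4 h at 22.5 °C; signal: TR-FRET 671 and 617 nm emission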
eIF4H FP inh: inhibitors of RNA binding by human eIF4H; inhibition, % at 35 µM; Q15056; eIF4H fluorescence polarization binding assay; AID 2012; 0.94% of 290,000 active;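 further: calls also rest on retests at 20 µM and on dose response follow-up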
eIF4E 4G PPI: blocks eIF4E binding to eIF4G. P63073+Q04637. 0.37% of 220,000 active. TR-FRET eIF4E-eIF4GI(517-606) binding, 2 h. inhibition, % at 21.7 µM;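 active means inhibition above about 30%, limit read from the data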;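 further: 0% = full FRET control wells and 100% = background wells lacking eIF4GI fragment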
SUMO HTRF inh: blocks human SUMOylation mediated by UBC9 | P63279 | HTRF SUMOylation assay, SAE1/SAE2 + UBC9, in vitro | inhibition, % at 35 µM | 0.36% of 290,000 active; in the data active means inhibition above about 50%, passing the limit was not always enough; inconclusive means no clear call, values can overlap the other calls
PABP FP inh: PABP-poly(A) binding inhibition; PABP-poly(A) RNA binding, fluorescence polarization; calls only at 35 µM; AID 2014; 1% of 290,000 active; P11940;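 further: calls also rest on retests at 20 µM and on dose response follow-up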
* hit, by the source's call; i = inactive; ? = inconclusive; . = no result shown; + = active, no number; [ ] = remark or other dose. This is a sample that favours compounds with a hit; in the whole collection about 1.8% have one here. Unless noted, how the calls were made is not given here.

SMILES	MLLE-PAM2 inh	core dimer inh	eIF4H FP inh	eIF4E 4G PPI	SUMO HTRF inh	PABP FP inh
O=C(Nc1nc(-c2ccncc2)cs1)c1ccco1	-17	38	84*	-15	22	i
CC(C)OC(=O)C(C(=O)C(F)(F)F)c1cc(NS(=O)(=O)c2ccc3ccccc3c2)c2ccccc2c1O (stereo not drawn)	26	26	2	2	71*	i
O=c1cc(CN2CCCc3ccccc32)nc2sccn12	124	2	94*	5	9	i
CCOC(=O)COn1c(=O)c(-c2cc3ccccc3o2)[n+]([O-])c2ccccc21	20	-8	64	-8	5	+
O=[N+]([O-])c1cc2oc3c(c2c(C=NCc2ccncc2)c1O)CCCC3	14	.	102	13	37	+
Cc1cc(NC(=O)CCC(=O)N(CC(=O)NCC2CCCO2)c2ccc(F)c(Cl)c2)no1 (stereo not drawn)	-1	0	-3	.	-2	i
CN1C(=O)[C@@H]2[C@H](C1=O)[C@@H]1C(=O)Nc3ccccc3C(=O)N1[C@@H]2c1cccc(Br)c1	12	4	.	.	.	.
Oc1ccc(N=Nc2ccccc2)o1	33	5	9	.	0	i
Cc1ccc(NC(=O)CN2C(=O)N/C(=C/c3ccccc3OCc3cccc(C(=O)O)c3)C2=O)cc1	16	-137	.	.	20	.
O=C1CCCN1CC1CCCN(Cc2nc(COc3ccccc3)no2)C1 (stereo not drawn)	7	1	-7	0	15	i
O=C(O)c1cccc(-c2ccc(/C=N/Nc3ccc([N+](=O)[O-])cc3)o2)c1	-141	-18	54	4	36	+
CN(C)C(=O)c1ccc(NC(=O)COc2cccc(Oc3ccccc3)c2)cc1	-2	15	23	.	7	+
Cc1ccc(CSc2nnc(NC(=O)C3=COCCO3)s2)cc1	-26	.	.	.	.	.
COc1ccc(C2C(C(C)=O)=C(O)C(=O)N2c2ccccn2)cc1 (stereo not drawn)	5	-4	-3	.	-3	i
Cc1cc(C(F)(F)F)nn1CC(=O)NNC(=S)Nc1ccc(Cl)cc1	29	0	5	2	-27	i
Cc1ccnc(NS(=O)(=O)c2ccc(C(C)(C)C)cc2)c1	.	-2	5	0	12	i
O=C1SCCC1NS(=O)(=O)c1ccc([N+](=O)[O-])cc1 (stereo not drawn)	2	6	22	.	7	i
Cn1c(C(C)(O)C(O)c2ccccc2)nc2ccccc21 (stereo not drawn)	.	-6	0	88*[fluorescence artefact?]	10	i
NC(=O)c1c(NC(=O)CN2CCN(S(=O)(=O)c3ccccc3)CC2)sc2c1CCC2	-22	48*	.	.	.	.
Cc1ccc(C(=O)COC(=O)CCC(=O)Nc2ccccc2Cl)cc1[N+](=O)[O-]	-1	7	4.8*	3	-1	+
O=C(O)c1ccccc1/C=N/NC(=O)c1cc(-c2ccco2)nc2ccccc12	-25	41	82*	45*	78*	+
O=C(O)c1ccccc1-c1ccc(/C=c2\sc3nc4cc(Br)cnc4n3c2=O)o1	-125	-2	77*	23	18	+
CCC1CCCCN1CCCNC(=O)C1CCCN(S(=O)(=O)N2CC(C)CC(C)C2)C1 (stereo not drawn)	4	-8	-8	.	10	i
COC(=O)c1ccc(OC(=O)/C=C/c2ccco2)cc1	-8	4	10	.	-8	i
O=C(N/C=N/O)C(c1ccccc1)c1ncc(C(F)(F)F)cc1Cl (stereo not drawn)	12	-14	-12	.	2	i
SMILES	MLLE-PAM2 inh	core dimer inh	eIF4H FP inh	eIF4E 4G PPI	SUMO HTRF inh	PABP FP inh
Cc1ccc2nsnc2c1N	7	-6	1	-3	19	i
O=C1CN(C(=O)COC(=O)C23CC4CC(CC(O)(C4)C2)C3)c2ccccc2N1	-23	-1	5	-1	-7	i
COC(=O)C1=C(C)NC(=O)C1(Nc1nccs1)C(F)(F)F (stereo not drawn)	3	-7	13	4	2	i
[O-]/[N+](=C/c1ccc(F)cc1)c1ccc(Cl)cc1	42*	0	-4	4	-2	i
COCc1c(Br)c(C)nc(OCC(=O)N/N=C/c2cc(C)n(-c3ccc([N+](=O)[O-])cc3)c2C)c1C#N	0	48*	8	5	18	i
CC1CC=C2C(C#N)=C(N)C(C#N)(C#N)C(c3cccs3)C2C1 (stereo not drawn)	80	6	123*	5	3	+
COc1ccc2oc(=O)c(C(=O)NCc3ccccc3)cc2c1	0	-1	-3	.	26	i
CC1(C2CCC3C4CCC5CC6(CCC5(C)C4C(=O)CC32C)OCCO6)OCCO1 (stereo not drawn)	5	.	.	.	.	.
CN1CCN(C(=O)CSc2nc(-c3cccs3)ccc2C#N)CC1	-14	53*	26	2	8	i
COc1ccc(CNC(=O)C[C@@H]2C[C@H]3c4cc(NC(=O)NC5CCCC5)ccc4O[C@H]3[C@H](CO)O2)cc1	-20	.	.	.	.	.
N=C1/C(=C\c2ccc(-c3cc(Cl)cc(Cl)c3)o2)C(=O)N=C2SC=C(c3ccccc3)N12	-6	49*	35	-6	38	i
C=CCOn1c(=O)c(-c2cc3ccccc3o2)[n+]([O-])c2ccccc21	1	1	58*	3	-15	+
O=C1CSC(=S)N1/N=C/c1c(F)cccc1F	13	3	-11	.	2	i
CC(C)S(=O)(=O)C1=NSC2=NC(=O)/C(=C\c3ccc(-c4cccc(C(=O)O)c4)o3)C(=N)N21	-76	.	62	1	43	+
O=c1oc2cc([N+](=O)[O-])ccc2nc1/C=C(O)/C=C/c1ccccc1	.	1	72*	3	23	i
COc1cc(OC)cc(C(=O)c2c(C)c(C#N)c3ccccn23)c1	-1	.	4	.	-6	i
c1ccc(SCCc2ccncc2)cc1	16	1	24	2	-9	i
O=C(Oc1cccc(Nc2ncnc3ccccc23)c1)c1ccccc1Cl	-7	2	-5	6	-13	i
COC(=O)c1sc(NC(=O)/C=C/c2ccc(C)o2)nc1C	5	-2	95*	0	10	i
